Reference: ChEMBL document CHEMBL3286116, “Synthesis, biological evaluation and structure-activity correlation study of a series of imidazol-based compounds as Candida albicans inhibitors” (Eur J Med Chem, 2014)
Values after ≈ are worked out from the molar mass of the structure shown.

What was measured:
Candida albicans [1] = assay: Antifungal activity against Candida albicans ATCC 3153 after 48 hrs by CLSI broth microdilution method; assay type: functional; settings: ATCC 3153, 48 h
How it was run: (§1)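 Yeast CLSI broth microdilution (M27-A3). Compounds dissolved in DMSO at 100× the top test concentration, then diluted as serial two-fold dilutions in RPMI 1640 to final 0.125–64. Inoculum was 1.0–1.5 × 10^3 cells mL−1, incubated at 35 °C and read for growth at 48 h. MIC is the lowest concentration giving ≥50% growth inhibition versus growth control. Reported as the median of five replicates and as the geometric mean.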

Candida parapsilosis [2] = assay: Antifungal activity against Candida parapsilosis DSM 11224 after 48 hrs by CLSI broth microdilution method; assay type: functional; settings: Lodderomyces parapsilosis, DSM 11224, 48 h; how it was run: as §1
Candida albicans [3] = assay: Antifungal activity against Candida albicans PMC 1042R after 48 hrs by CLSI broth microdilution method; assay type: functional; how it was run: as §1
Nannizzia gypsea [4] = assay: Antifungal activity against Microsporum gypseum DSM 3824 after 72 hrs by CLSI broth microdilution method; assay type: functional; settings: DSM 3824, 72 h
How it was run: (§2)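 Dermatophytes tested by CLSI broth microdilution for filamentous fungi (M38-A2). Serial two-fold dilutions of DMSO-dissolved compound in RPMI 1640, final 0.125–64. Inoculum was 0.4–5 × 10^4 CFU mL−1, incubated at 35 °C and read at 72 h. MIC80 is the lowest concentration giving ≥80% growth inhibition versus growth control. Median of five replicates, plus geometric mean.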

[5] = test system: Trichophyton mentagrophytes; assay: Antifungal activity against Trichophyton mentagrophytes PMC 6531 after 72 hrs by CLSI broth microdilution method; assay type: functional; settings: PMC 6531, 72 h; how it was run: as §2
Nakaseomyces glabratus [6] = assay: Antifungal activity against Candida glabrata PMC 0850R after 48 hrs by CLSI broth microdilution method; assay type: functional; how it was run: as §1
Candida albicans [7] = assay: Antifungal activity against Candida albicans ATCC 20891 after 48 hrs by CLSI broth microdilution method; assay type: functional; settings: ATCC 20891, 48 h; how it was run: as §1
Cryptococcus neoformans [8] = assay: Antifungal activity against Cryptococcus neoformans PMC 2103 after 72 hrs by CLSI broth microdilution method; assay type: functional; settings: PMC 2103, 72 h
How it was run: (§3)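 Cryptococcus neoformans tested by CLSI broth microdilution in RPMI 1640, with serial two-fold dilutions from DMSO stocks at 100× the top concentration, final 0.125–64. Inoculum was 1.0–1.5 × 10^3 cells mL−1 at 35 °C, with growth read at 72 h. MIC is the lowest concentration with ≥50% growth inhibition versus control. Median of five replicates, plus geometric mean.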

[9] = test system: Trichophyton mentagrophytes; assay: Antifungal activity against Trichophyton mentagrophytes PMC 6552 after 72 hrs by CLSI broth microdilution method; assay type: functional; settings: PMC 6552, 72 h; how it was run: as §2
Cryptococcus neoformans [10] = assay: Antifungal activity against Cryptococcus neoformans PMC 2111 after 72 hrs by CLSI broth microdilution method; assay type: functional; settings: PMC 2111, 72 h; how it was run: as §3
Cryptococcus neoformans [11] = assay: Antifungal activity against Cryptococcus neoformans PMC 2107 after 72 hrs by CLSI broth microdilution method; assay type: functional; settings: PMC 2107, 72 h; how it was run: as §3
Candida albicans [12] = assay: Antifungal activity against Candida albicans PMC 1041R after 48 hrs by CLSI broth microdilution method; assay type: functional; how it was run: as §1
Cryptococcus neoformans [13] = assay: Antifungal activity against Cryptococcus neoformans PMC 2115 after 72 hrs by CLSI broth microdilution method; assay type: functional; settings: PMC 2115, 72 h; how it was run: as §3
Candida albicans [14] = assay: Antifungal activity against Candida albicans ATCC 10261 after 48 hrs by CLSI broth microdilution method; assay type: functional; settings: ATCC 10261, 48 h; how it was run: as §1
Candida tropicalis [15] = assay: Antifungal activity against Candida tropicalis PMC 0910 after 48 hrs by CLSI broth microdilution method; assay type: functional; settings: PMC 0910, 48 h; how it was run: as §1
Candida albicans [16] = assay: Antifungal activity against Candida albicans PMC 1040R after 48 hrs by CLSI broth microdilution method; assay type: functional; how it was run: as §1
Candida albicans [17] = assay: Antifungal activity against Candida albicans ATCC 90028 after 48 hrs by CLSI broth microdilution method; assay type: functional; settings: ATCC 90028, 48 h; how it was run: as §1
[18] = test system: Trichophyton mentagrophytes; assay: Antifungal activity against Trichophyton mentagrophytes DSM 4870 after 72 hrs by CLSI broth microdilution method; assay type: functional; settings: DSM 4870, 72 h; how it was run: as §2
Cryptococcus neoformans [19] = assay: Antifungal activity against Cryptococcus neoformans PMC 2136 after 72 hrs by CLSI broth microdilution method; assay type: functional; settings: PMC 2136, 72 h; how it was run: as §3
Cryptococcus neoformans [20] = assay: Antifungal activity against Cryptococcus neoformans PMC 2102 after 72 hrs by CLSI broth microdilution method; assay type: functional; settings: PMC 2102, 72 h; how it was run: as §3
Pichia kudriavzevii [21] = assay: Antifungal activity against Candida krusei PMC 0613 after 48 hrs by CLSI broth microdilution method; assay type: functional; settings: PMC 0613, 48 h; how it was run: as §1
Cryptococcus neoformans [22] = assay: Antifungal activity against Cryptococcus neoformans PMC 2123 after 72 hrs by CLSI broth microdilution method; assay type: functional; settings: PMC 2123, 72 h; how it was run: as §3
[23] = test system: Trichophyton mentagrophytes; assay: Antifungal activity against Trichophyton mentagrophytes PMC 6515 after 72 hrs by CLSI broth microdilution method; assay type: functional; settings: PMC 6515, 72 h; how it was run: as §2
Nakaseomyces glabratus [24] = assay: Antifungal activity against Candida glabrata PMC 0853R after 48 hrs by CLSI broth microdilution method; assay type: functional; how it was run: as §1
Nakaseomyces glabratus [25] = assay: Antifungal activity against Candida glabrata PMC 0851R after 48 hrs by CLSI broth microdilution method; assay type: functional; how it was run: as §1
[26] = test system: Trichophyton mentagrophytes; assay: Antifungal activity against Trichophyton mentagrophytes PMC 6509 after 72 hrs by CLSI broth microdilution method; assay type: functional; settings: PMC 6509, 72 h; how it was run: as §2
Nakaseomyces glabratus [27] = assay: Antifungal activity against Candida glabrata PMC 0807 after 48 hrs by CLSI broth microdilution method; assay type: functional; settings: PMC 0807, 48 h; how it was run: as §1
Nakaseomyces glabratus [28] = assay: Antifungal activity against Candida glabrata PMC 0805 after 48 hrs by CLSI broth microdilution method; assay type: functional; settings: PMC 0805, 48 h; how it was run: as §1
Candida albicans [29] = assay: Antifungal activity against Candida albicans ATCC 24433 after 48 hrs by CLSI broth microdilution method; assay type: functional; settings: ATCC 24433, 48 h; how it was run: as §1
[30] = test system: Trichophyton mentagrophytes; assay: Antifungal activity against Trichophyton mentagrophytes PMC 6503 after 72 hrs by CLSI broth microdilution method; assay type: functional; settings: PMC 6503, 72 h; how it was run: as §2
Nakaseomyces glabratus [31] = assay: Antifungal activity against Candida glabrata PMC 0852R after 48 hrs by CLSI broth microdilution method; assay type: functional; how it was run: as §1
Candida albicans [32] = assay: Antifungal activity against Candida albicans ATCC 10231 after 48 hrs by CLSI broth microdilution method; assay type: functional; settings: ATCC 10231, 48 h; how it was run: as §1
Pichia kudriavzevii [33] = assay: Antifungal activity against Candida krusei DSM 6128 after 48 hrs by CLSI broth microdilution method; assay type: functional; settings: DSM 6128, 48 h; how it was run: as §1
[34] = Cytotoxicity against human A549 cells after 48 hrs by MTT assay; assay type: cell-based
How it was run: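 A549 cells (ATCC CCL-185) seeded at 2 × 10^4/well in phenol-red-free RPMI 1640 with 10% FBS, L-glutamine, penicillin and streptomycin, at 37 °C and 5% CO2. Exposed 48 h to DMSO-dissolved compounds (final 16–256; at least five concentrations, triplicate). MTT added for 3–4 h, crystals solubilized, OD read at 570 nm. CC50 taken versus the DMSO control. Mean ± SD of two independent experiments.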

Candida parapsilosis [35] = assay: Antifungal activity against Candida parapsilosis ATCC 22019 after 48 hrs by CLSI broth microdilution method; assay type: functional; settings: Lodderomyces parapsilosis, ATCC 22019, 48 h; how it was run: as §1
Cryptococcus neoformans [36] = assay: Antifungal activity against Cryptococcus neoformans DSM 11959 after 72 hrs by CLSI broth microdilution method; assay type: functional; settings: DSM 11959, 72 h; how it was run: as §3
Candida albicans [37] = assay: Antifungal activity against Candida albicans ATCC 76615 after 48 hrs by CLSI broth microdilution method; assay type: functional; settings: ATCC 76615, 48 h; how it was run: as §1
Nannizzia gypsea [38] = assay: Antifungal activity against Microsporum gypseum PMC 7303 after 72 hrs by CLSI broth microdilution method; assay type: functional; settings: PMC 7303, 72 h; how it was run: as §2
Nannizzia gypsea [39] = assay: Antifungal activity against Microsporum gypseum PMC 7331 after 72 hrs by CLSI broth microdilution method; assay type: functional; settings: PMC 7331, 72 h; how it was run: as §2
Candida albicans [40] = assay: Antifungal activity against Candida albicans PMC 1011 after 48 hrs by CLSI broth microdilution method; assay type: functional; settings: PMC 1011, 48 h; how it was run: as §1
Candida tropicalis [41] = assay: Antifungal activity against Candida tropicalis DSM 11953 after 48 hrs by CLSI broth microdilution method; assay type: functional; settings: DSM 11953, 48 h; how it was run: as §1

MIC50 (Candida albicans [1]): 8 µg/mL (≈ 15.4 µM)
MIC50 (Candida parapsilosis [2]): 0.125 µg/mL (≈ 0.24 µM)
MIC50 (Candida albicans [3]): 2 µg/mL (≈ 3.85 µM)
MIC80 (Nannizzia gypsea [4]): 4 µg/mL (≈ 7.69 µM)
MIC80 [5]: 8 µg/mL (≈ 15.4 µM)
MIC50 (Nakaseomyces glabratus [6]): 1 µg/mL (≈ 1.92 µM)
MIC50 (Candida albicans [7]): 0.125 µg/mL (≈ 0.24 µM)
MIC50 (Cryptococcus neoformans [8]): 0.25 µg/mL (≈ 0.481 µM)
MIC80 [9]: 8 µg/mL (≈ 15.4 µM)
MIC50 (Cryptococcus neoformans [10]): 0.5 µg/mL (≈ 0.962 µM)
MIC50 (Cryptococcus neoformans [11]): 0.25 µg/mL (≈ 0.481 µM)
MIC50 (Candida albicans [12]): 1 µg/mL (≈ 1.92 µM)
MIC50 (Cryptococcus neoformans [13]): 0.25 µg/mL (≈ 0.481 µM)
MIC50 (Candida albicans [14]): 1 µg/mL (≈ 1.92 µM)
MIC50 (Candida tropicalis [15]): 2 µg/mL (≈ 3.85 µM)
MIC50 (Candida albicans [16]): 64 µg/mL (≈ 123 µM)
MIC50 (Candida albicans [17]): 0.25 µg/mL (≈ 0.481 µM)
MIC80 [18]: 8 µg/mL (≈ 15.4 µM)
MIC50 (Cryptococcus neoformans [19]): 0.125 µg/mL (≈ 0.24 µM)
MIC50 (Cryptococcus neoformans [20]): 0.25 µg/mL (≈ 0.481 µM)
MIC50 (Pichia kudriavzevii [21]): 0.125 µg/mL (≈ 0.24 µM)
MIC50 (Cryptococcus neoformans [22]): 0.5 µg/mL (≈ 0.962 µM)
MIC80 [23]: 8 µg/mL (≈ 15.4 µM)
MIC50 (Nakaseomyces glabratus [24]): 4 µg/mL (≈ 7.69 µM)
MIC50 (Nakaseomyces glabratus [25]): 64 µg/mL (≈ 123 µM)
MIC80 [26]: 8 µg/mL (≈ 15.4 µM)
MIC50 (Nakaseomyces glabratus [27]): 1 µg/mL (≈ 1.92 µM)
MIC50 (Nakaseomyces glabratus [28]): 0.125 µg/mL (≈ 0.24 µM)
MIC50 (Candida albicans [29]): 4 µg/mL (≈ 7.69 µM)
MIC80 [30]: 8 µg/mL (≈ 15.4 µM)
MIC50 (Nakaseomyces glabratus [31]): 4 µg/mL (≈ 7.69 µM)
MIC50 (Candida albicans [32]): 4 µg/mL (≈ 7.69 µM)
MIC50 (Pichia kudriavzevii [33]): 1 µg/mL (≈ 1.92 µM)
MIC50 (Candida parapsilosis [35]): 0.25 µg/mL (≈ 0.481 µM)
MIC50 (Cryptococcus neoformans [36]): 0.25 µg/mL (≈ 0.481 µM)
MIC50 (Candida albicans [37]): 8 µg/mL (≈ 15.4 µM)
MIC80 (Nannizzia gypsea [38]): 4 µg/mL (≈ 7.69 µM)
MIC80 (Nannizzia gypsea [39]): 8 µg/mL (≈ 15.4 µM)
MIC50 (Candida albicans [40]): 0.25 µg/mL (≈ 0.481 µM)
MIC50 (Candida tropicalis [41]): 0.5 µg/mL (≈ 0.962 µM)
Compound: O=C(Nc1ccc(N2CCN(c3ccc(Cl)cc3)CC2)cc1)OC(Cn1ccnc1)c1ccc(F)cc1 (stereo unspecified)
CC50 at 48 h [34]: 172 µg/mL (≈ 330 µM)
